Measurements: ChEMBL document CHEMBL5344428, “Discovery, Crystallographic Studies, and Mechanistic Investigations of Novel Phenylalanine Derivatives Bearing a Quinazolin-4-one Scaffold as Potent HIV Capsid Modulators” (J Med Chem, 2023)
Each block holds one compound with its values, some of them ahead of it.

Columns and labels:
[1] = tested on: Human immunodeficiency virus 1; assay: Selectivity ratio of Kd for HIV-1 NL4.3 monomeric capsid protein to Kd for HIV-1 NL4.3 hexameric capsid protein
In short: (§1)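 SPR binding of compound to monomeric or disulfide-stabilised hexameric HIV-1 CA NL4.3 protein; koff, residence time and KD derived from isotherms, monomer/hexamer ratio = KD monomer/KD hexamer. Triplicate, SD.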

[2] = target: T1, Structural capsid protein (Human immunodeficiency virus 1, UniProt Q76129); assay: Binding affinity to HIV-1 NL4.3 hexameric capsid protein assessed as dissociation constant by SPR analysis
T1 sequence (Q76129 whole entry): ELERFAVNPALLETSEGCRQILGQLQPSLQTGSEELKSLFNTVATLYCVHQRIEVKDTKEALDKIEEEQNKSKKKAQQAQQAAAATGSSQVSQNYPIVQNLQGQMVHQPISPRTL

[3] = target: Structural capsid protein (Human immunodeficiency virus 1) (UniProt Q76129); assay: Binding affinity to HIV-1 NL4.3 monomeric capsid protein assessed as residence time by SPR analysis; conditions: filed as modulator; in short: as §1
Structural capsid protein (Human immunodeficiency virus 1), sequence (Q76129 as listed by the source): as the sequence (Q76129 whole entry) above

[4] = target: Structural capsid protein (Human immunodeficiency virus 1) (UniProt Q76129); assay: Binding affinity to HIV-1 NL4.3 hexameric capsid protein assessed as residence time by SPR analysis; conditions: filed as modulator; in short: as §1
[5] = target: T1, Structural capsid protein; assay: Binding affinity to HIV-1 NL4.3 monomeric capsid protein assessed as dissociation constant by SPR analysis
[6] = target: Structural capsid protein (Human immunodeficiency virus 1) (UniProt Q76129); assay: Binding affinity to HIV-1 NL4.3 hexameric capsid protein assessed as Koff by SPR analysis; conditions: filed as modulator; in short: as §1
[7] = Metabolic stability in human liver microsomes assessed as parent compound remaining at 1 uM incubated for 60 mins in presence of NADPH by LC-MS/MS analysis; format: ADME, Microsome; conditions: 1 h
In short: (§2)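 Human liver microsomes were used at a final 0.5 mg protein/mL, incubated 60 min with an NADPH regenerating system. The no-cofactor arm replaced NADPH with buffer. T1/2 came from linear regression of the kinetic data. CLint(mic) = (0.693/T1/2)/mg microsomal protein per mL. CLint(liver) was scaled by mg microsomal protein/g liver and g liver/kg body weight.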

[8] = tested on: Human immunodeficiency virus 2; assay: Antiviral activity against HIV2 ROD infected in human MT4 cells assessed as reduction in virus induced cytopathic effect measured after 5 days by MTT assay; format: functional, organism-based; conditions: Human immunodeficiency virus 2, ROD, MT4, 120 h
In short: (§3)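 MT-4 cells were infected with HIV-1 IIIB or HIV-2 ROD, and cell viability was read by MTT. […] Each value was run in at least triplicate and averaged from at least three independent experiments.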

[9] = tested on: Human immunodeficiency virus 1; assay: Antiviral activity against HIV1 IIIB infected in human MT4 cells assessed as reduction in virus induced cytopathic effect measured after 5 days by MTT assay; format: functional, organism-based; conditions: Human immunodeficiency virus 1, IIIB, MT4, 120 h; in short: as §3
[10] = Metabolic stability in human liver microsomes assessed as parent compound remaining at 1 uM incubated for 60 mins in absence of NADPH by LC-MS/MS analysis; format: ADME, Microsome; conditions: 1 h; in short: as §2
[11] = Metabolic stability in human liver microsomes assessed as half-life at 1 uM incubated for 60 mins in presence of NADPH by LC-MS/MS analysis; format: ADME, Microsome
[12] = (§4) Cytotoxicity against human MT4 cells assessed as reduction in cell viability incubated for 5 days by MTT assay; format: toxicity, cell-based; conditions: MT4 cells, time 5 day
In short: (§5)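 Uninfected MT-4 cells were exposed to compound, and viability was read by the MTT method. […] Each value was run in at least triplicate and averaged from at least three independent experiments.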

[13] = tested on: Human immunodeficiency virus 1; assay: Antiviral activity against HIV1 NL4.3 infected in human U87.CD4.CXCR4 cells assessed as inhibition of late stage replication by measuring infection at 1 uM incubated for 48 hrs by microplate luminometer based single-round infection assay (reference value: 100.0 +/- 18.40%); format: functional; design: scale not given: the % may be the effect or the level left
[14] = tested on: Human immunodeficiency virus 2; assay: Antiviral activity against HIV-2 ROD infected in human MT4 cells assessed as protection against virus induced cytopathic effect; format: functional, organism-based; conditions: Human immunodeficiency virus 2, ROD; in short: as §3
[15] = target: T1, Structural capsid protein; assay: Competitive binding affinity to HIV-1 NL4.3 hexameric capsid protein assessed as inhibition of CPSF6 binding to capsid protein by SPR analysis
[16] = tested on: Human immunodeficiency virus 1; assay: Antiviral activity against HIV1 NL4.3 infected in human U87.CD4.CXCR4 cells assessed as inhibition of early stage replication by measuring infection at 1 uM incubated for 48 hrs by microplate luminometer based single-round infection assay (reference value: 100.0 +/- 30.99%); format: functional; design: scale not given: the % may be the effect or the level left
[17] = Metabolic stability in human liver microsomes assessed as intrinsic clearance at 1 uM incubated for 60 mins in presence of NADPH by LC-MS/MS analysis; format: ADME, Microsome
[18] = tested on: Human immunodeficiency virus 1; assay: Antiviral activity against HIV-1 IIIB infected in human MT4 cells assessed as protection against virus induced cytopathic effect; format: functional, organism-based; conditions: Human immunodeficiency virus 1, IIIB; in short: as §3
[19] = target: Structural capsid protein (Human immunodeficiency virus 1) (UniProt Q76129); assay: Binding affinity to HIV-1 NL4.3 monomeric capsid protein assessed as Koff by SPR analysis; conditions: filed as modulator; in short: as §1
[20] = Selectivity ratio of EC50 for antiviral activity against HIV1 IIIB infected in human MT4 cells to EC50 for antiviral activity against HIV2 ROD infected in human MT4 cells; format: toxicity, cell-based
In short: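 Ratio is EC50 against HIV-1 IIIB divided by EC50 against HIV-2 ROD. Both EC50 values come from MTT-read protection of infected MT-4 cells.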

[21] = Selectivity index, ratio of CC50 for cytotoxicity against human MT4 cells to EC50 for antiviral activity against HIV1 IIIB infected in human MT4 cells; format: toxicity, cell-based; conditions: read-out: Ratio CC50/EC50
In short: (§6)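 SI is CC50 divided by EC50. CC50 comes from MTT viability of uninfected MT-4 cells. EC50 comes from MTT-read protection of MT-4 cells infected with HIV-1 IIIB or HIV-2 ROD. Each value was run in at least triplicate.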

[22] = Selectivity index, ratio of CC50 for cytotoxicity against human MT4 cells to EC50 for antiviral activity against HIV2 ROD infected in human MT4 cells; format: toxicity, cell-based; conditions: read-out: Ratio CC50/EC50; in short: as §6
MT4 = assay: as §4; format: toxicity, cell-based; conditions: mt4, 120 h, time 5 day; in short: as §5
[23] = target: Human immunodeficiency virus type 1 reverse transcriptase (Human immunodeficiency virus 1) (UniProt Q72547); conditions: dose 100.0 nM
[24] = Metabolic stability in human liver assessed as intrinsic clearance at 1 uM incubated for 60 mins in presence of NADPH by LC-MS/MS analysis; format: ADME, tissue-based; conditions: read-out: CLH; in short: as §2
[25] = Cytotoxicity against human MT4 cells assessed as reduction in cell viability; format: toxicity, cell-based; in short: as §5

Compound: COc1ccc(N(C)C(=O)[C@H](Cc2ccccc2)NC(=O)Cc2c(C)[nH]c3ccccc23)cc1
Selectivity ratio [1]: 20.6
Kd [2]: 47 nM
TIME [3]: 0.000183 h
TIME [4]: 0.00772 h
Kd [5]: 969 nM
K [6]: 0.036 s⁻¹
Stability [7]: 0%
EC50 [8]: 2220 nM
EC50 [9]: 800 nM
Stability [10]: 106.1%
half-life at 1 µM ([11]; liver microsomes): 42 s
CC50 at 120 h [12]: > 32300 nM
Activity [13]: 4.185%
EC50 [14]: 4160 nM
IC50 [15]: 26.6 nM
Activity [16]: 0.07%
CLH ([17]; microsomes, 1 h, 1 µM): 2114.6 µL/min/mg
EC50 [18]: 750 nM
K [19]: 1.58 s⁻¹

Compound: COc1ccc(-n2c([C@H](Cc3ccccc3)NC(=O)CN3CCN(S(=O)(=O)c4ccc([N+](=O)[O-])cc4)CC3=O)nc3ccccc3c2=O)cc1
Ratio EC50 [20]: 2.65
selectivity ratio [21]: > 119
EC50 [8]: 570 nM
selectivity ratio [22]: > 312
EC50 [9]: 1510 nM
CC50 (MT4): > 179000 nM

Compound: Cc1cc(/C=C/C#N)cc(C)c1Nc1ccnc(Nc2ccc(C#N)cc2)n1
inhibition [23]: 50%

Compound: O=C(CN1CCN(S(=O)(=O)c2ccc([N+](=O)[O-])cc2)CC1)N[C@@H](Cc1cc(F)cc(F)c1)c1nc2ccccc2c(=O)n1-c1ccc(S(=O)(=O)N2CCS(=O)(=O)CC2)cc1
Ratio EC50 [20]: 1.54
selectivity ratio [21]: > 45.6
EC50 [8]: 1970 nM
selectivity ratio [22]: > 70.6
EC50 [9]: 3040 nM
CC50 (MT4): > 139000 nM

CLint scaled at 1 µM [24]: 280 mL/min/kg
Compound: O=C(O)Cc1ccccc1Nc1c(Cl)cccc1Cl [DICLOFENAC]

Compound: COc1ccc(N(C)C(=O)[C@H](Cc2ccccc2)NC(=O)CN2CCN(S(=O)(=O)c3ccc(N)cc3)CC2=O)cc1
TIME [3]: 1.67e-05 h
TIME [4]: 0.000133 h
K [6]: 2.04 s⁻¹
Stability [7]: 0%
EC50 [8]: 30 nM
EC50 [9]: 280 nM
Stability [10]: 113.3%
t1/2 ([11]; microsomes, 1 h, 1 µM): 240 s
Activity [13]: 0.807%
EC50 [14]: 30 nM
Activity [16]: 0.092%
CLint scaled at 1 µM [24]: 309 mL/min/kg
microsomal CLint at 1 µM ([17]; liver microsomes, read-out: CLH): 344 µL/min/mg
EC50 [18]: 280 nM
K [19]: 13.4 s⁻¹

EC50 [14]: 120 nM
EC50 [18]: 240 nM
Compound: COc1ccc(N(C)C(=O)[C@H](Cc2cc(F)cc(F)c2)NC(=O)CN2CCN(S(=O)(=O)c3cccc(F)c3)CC2)cc1
CC50 [25]: > 202000 nM
Ratio EC50 [20]: 2
selectivity ratio [21]: > 843
selectivity ratio [22]: > 1690

EC50 [14]: 90 nM
EC50 [18]: 180 nM
Compound: COc1ccc(N(C)C(=O)[C@H](Cc2cc(F)cc(F)c2)NC(=O)CN2CCN(S(=O)(=O)c3ccccc3F)CC2)cc1
CC50 [25]: 181000 nM
Ratio EC50 [20]: 2
selectivity ratio [21]: 1000
selectivity ratio [22]: 2010
